Converted amounts (≈) assume the structure as drawn.
How the values were obtained:
Assay type in all cases: functional
Cytomegalovirus [1] = assay: In vitro minimum inhibitory concentration to inhibit CMV (Davis)-induced cytopathogenicity in HEL cells by 50%; conditions: Human betaherpesvirus 5
Human alphaherpesvirus 2 [2] = assay: In vitro minimum inhibitory concentration to inhibit HSV-2 (196)-induced cytopathogenicity in PRK cells by 50%
Procedure, shortened: (§1)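 Antiviral read-out was virus-induced cytopathogenicity in primary rabbit kidney (PRK) cell cultures. The value is the compound concentration needed to reduce cytopathogenicity by 50%.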

Human alphaherpesvirus 2 [3] = assay: In vitro minimum inhibitory concentration to inhibit HSV-2 (G)-induced cytopathogenicity in PRK cells by 50%; procedure, shortened: as §1
Human alphaherpesvirus 2 [4] = assay: In vitro minimum inhibitory concentration to inhibit HSV-2 (Lyons)-induced cytopathogenicity in PRK cells by 50%; procedure, shortened: as §1
Human alphaherpesvirus 1 [5] = assay: In vitro minimum inhibitory concentration to inhibit HSV-1 (KOS)-induced cytopathogenicity in primary rabbit kidney cells by 50%; procedure, shortened: as §1
Human alphaherpesvirus 1 [6] = assay: In vitro minimum inhibitory concentration to inhibit HSV-1 (McIntyre)-induced cytopathogenicity in PRK cells by 50%; procedure, shortened: as §1
Human alphaherpesvirus 1 [7] = assay: In vitro minimum inhibitory concentration to inhibit thymidine deficient HSV-1 (B2006)-induced cytopathogenicity in PRK cells by 50%; procedure, shortened: as §1
Human alphaherpesvirus 1 [8] = assay: In vitro minimum inhibitory concentration to inhibit thymidine deficient HSV-1 (VMV 1837)- induced cytopathogenicity in PRK cells by 50%; procedure, shortened: as §1
[9] = In vitro minimum inhibitory concentration to inhibit […] (incorporation of [methyl-3H]dThd) in PRK cells by 50%
Suid alphaherpesvirus 1 = assay: In vitro minimum inhibitory concentration to inhibit SHV-1-induced cytopathogenicity in PRK cells by 50%; procedure, shortened: as §1
Equid alphaherpesvirus 1 = assay: In vitro minimum inhibitory concentration to inhibit EHV-1-induced cytopathogenicity in PRK cells by 50%; procedure, shortened: as §1
[10] = tested on: Bovine alphaherpesvirus 1; assay: In vitro minimum inhibitory concentration to inhibit BHV-1-induced cytopathogenicity in PRK cells by 50%; procedure, shortened: as §1
Human alphaherpesvirus 1 [11] = assay: In vitro minimum inhibitory concentration to inhibit HSV-1 (F)-induced cytopathogenicity in primary rabbit kidney cells by 50%; procedure, shortened: as §1
FM3A = assay: Antitumor activity against murine mammary carcinoma FM3A cells; conditions: Mus musculus; read-out: MIC
Procedure, shortened: (§2)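 Tumor cell proliferation assay. Murine leukemia L1210 and murine mammary carcinoma FM3A cells were grown in culture with the compound. The value is the concentration inhibiting cell proliferation by 50%.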

L1210 = assay: Antitumor activity against murine leukemia L1210 cells; conditions: Mus musculus; read-out: MIC; procedure, shortened: as §2
Human alphaherpesvirus 3 [12] = assay: In vitro minimum inhibitory concentration to inhibit VZV (Oka)-induced cytopathogenicity in HEL cells by 50%
Human alphaherpesvirus 3 [13] = assay: In vitro minimum inhibitory concentration to inhibit VZV (YS)-induced cytopathogenicity in HEL cells by 50%
Human alphaherpesvirus 3 [14] = assay: In vitro minimum inhibitory concentration to inhibit thymidine deficient VZV (YSR)-induced cytopathogenicity in HEL cells by 50%
Cytomegalovirus [15] = assay: In vitro minimum inhibitory concentration to inhibit CMV (AD-169)-induced cytopathogenicity in HEL cells by 50%; conditions: Human betaherpesvirus 5

SMILES | MIC (Cytomegalovirus [1]) [µg/mL] | MIC (Human alphaherpesvirus 2 [2]) [µg/mL] | MIC (Human alphaherpesvirus 2 [3]) [µg/mL] | MIC (Human alphaherpesvirus 2 [4]) [µg/mL] | MIC (Human alphaherpesvirus 1 [5]) [µg/mL] | MIC (Human alphaherpesvirus 1 [6]) [µg/mL] | MIC (Human alphaherpesvirus 1 [7]) [µg/mL] | MIC (Human alphaherpesvirus 1 [8]) [µg/mL] | MIC [9] [µg/mL] | MIC (Suid alphaherpesvirus 1) [µg/mL] | MIC (Equid alphaherpesvirus 1) [µg/mL] | MIC [10] [µg/mL] | MIC (Human alphaherpesvirus 1 [11]) [µg/mL] | IC50 (FM3A) [µg/mL] | IC50 (L1210) [µg/mL] | MIC ([9]; Oryctolagus cuniculus) [µg/mL] | MIC (Human alphaherpesvirus 3 [12]) [µg/mL] | MIC (Human alphaherpesvirus 3 [13]) [µg/mL] | MIC (Human alphaherpesvirus 3 [14]) [µg/mL] | MIC (Cytomegalovirus [15]) [µg/mL]
Nc1nc2c(ncn2COCCO)c(=O)[nH]1 [ACYCLOVIR] | 20 (≈ 88.8 µM) | 0.07 (≈ 0.311 µM) | 0.07 (≈ 0.311 µM) | 0.2 (≈ 0.888 µM) | 0.2 (≈ 0.888 µM) | 0.2 (≈ 0.888 µM) | 20 (≈ 88.8 µM) | 20 (≈ 88.8 µM) | 8 (≈ 35.5 µM) | 7 (≈ 31.1 µM) | 0.2 (≈ 0.888 µM) | 7 (≈ 31.1 µM) | 0.1 (≈ 0.444 µM) |  |  |  |  |  |  | 
Cc1cn2c(O)c3ncn(COCCO)c3nc2n1 | > 100 | 0.7 (≈ 2.66 µM) | 0.7 (≈ 2.66 µM) | 2 (≈ 7.6 µM) | 2 (≈ 7.6 µM) | 2 (≈ 7.6 µM) | 400 (≈ 1520 µM) | 400 (≈ 1520 µM) |  | > 400 | 20 (≈ 76 µM) | > 400 | 2 (≈ 7.6 µM) | > 100 | > 100 | 257 (≈ 976 µM) | 20 (≈ 76 µM) | 20 (≈ 76 µM) | > 100 | > 100
CNc1nc(O)c2ncn(COCCO)c2n1 | > 100 | > 400 | 300 (≈ 1250 µM) | > 400 | > 400 | > 400 | > 400 | > 400 |  | > 400 | > 400 | > 400 | > 400 | > 100 | > 100 | > 400 | > 100 | > 100 | > 100 | > 100
Cn1c[n+](COCCO)c2nc(N)nc([O-])c21.O=S(=O)(O)O | > 100 | 100 | 40 | 100 | 70 | 70 | > 400 | > 400 |  | > 400 | > 400 | > 400 | 70 | > 100 | > 100 | > 400 | > 100 | > 100 | > 100 | > 100
Cn1c(N)nc2c(ncn2COCCO)c1=O | > 100 | 2 (≈ 8.36 µM) | 1 (≈ 4.18 µM) | 2 (≈ 8.36 µM) | 1 (≈ 4.18 µM) | 2 (≈ 8.36 µM) | 300 (≈ 1250 µM) | 300 (≈ 1250 µM) |  | 70 (≈ 293 µM) | 10 (≈ 41.8 µM) | > 400 | 2 (≈ 8.36 µM) | > 100 | > 100 | > 400 | 20 (≈ 83.6 µM) | 20 (≈ 83.6 µM) | > 100 | > 100
Cc1cn2c(=O)c3ncn(COCCO)c3nc2n1C | > 100 | > 400 | > 400 | > 400 | > 400 | > 400 | > 400 | > 400 |  | > 400 | > 400 | > 400 | > 400 | > 100 | > 100 | > 4000 | > 100 | > 100 | > 100 | > 100
Cc1cn2c([O-])c3c(nc2n1)[n+](COCCO)cn3C | > 100 | 70 (≈ 252 µM) | 70 (≈ 252 µM) | 70 (≈ 252 µM) | 70 (≈ 252 µM) | 70 (≈ 252 µM) | > 400 | > 400 |  | > 400 | > 400 | > 400 | 70 (≈ 252 µM) | > 100 | > 100 | > 400 | > 100 | > 100 | > 100 | > 100
